In ChEMBL document CHEMBL3608281, “Synthesis and biological evaluation of novel 3,9-substituted β-carboline derivatives as anticancer agents” (Bioorg Med Chem Lett, 2015) one finds IC50 data, which are given here for 18 compounds.

The test system of one test is HL-60. The test is described as follows: Cytotoxicity against human HL60 cells incubated for 48 hrs by MTT assay. In kind it is functional, cell-based. The note with it: HL-60, 48 h. A digest of the protocol:
(§1)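 Human tumour lines (HL-60 leukemia, Hep3B liver, H460 lung, A498 renal, COLO205 colon, 2774 and SK-OV-3 ovarian) and normal Detroit 551 skin fibroblasts were exposed to a range of concentrations for 48 h. IC50 is the concentration giving 50% proliferation inhibition, as the mean of three independent determinations.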

Test [1] can be described thus: Cytotoxicity against human Hep3B cells incubated for 48 hrs by MTT assay. In kind it is functional, cell-based, Hep 3B2. A digest of the protocol:
as §1

The nature of test [2]: Cytotoxicity against human H460 cells incubated for 48 hrs by MTT assay. The following applies: NCI-H460, 48 h. In kind it is functional, cell-based. A digest of the protocol: as §1
The next test concerns A498. The test is described as follows: Cytotoxicity against human A498 cells incubated for 48 hrs by MTT assay. In kind it is functional, cell-based. The following applies: A498, 48 h.
Another test relates to COLO 205. The test is described as follows: Cytotoxicity against human COLO205 cells incubated for 48 hrs by MTT assay. The class given is functional, cell-based. The note with it: COLO 205, 48 h. A digest of the protocol:
as §1

Test [3] is described as follows: Cytotoxicity against human 2774 cells incubated for 48 hrs by MTT assay. The class given is functional, cell-based. A digest of the protocol: as §1
For the next test, the system named is SK-OV-3. The test is described as follows: Cytotoxicity against human SKOV3 cells incubated for 48 hrs by MTT assay. In kind it is functional, cell-based. The note with it: SK-OV-3, 48 h. A digest of the protocol: as §1
Another test has as its system Detroit 551. The test is described as follows: Cytotoxicity against human Detroit 551 cells incubated for 48 hrs by MTT assay. In kind it is cell-based. The following applies: Detroit 551, 48 h. A digest of the protocol:
as §1

On to `CCOC(=O)c1cc2c3ccccc3n(Cc3cc(OC)cc(OC)c3)c2cn1`, for which the IC50 (with HL-60; in test [1]; in test [2]; in the test on A498; in the test with COLO 205; in test [3]) was more than 100 µM throughout. Moreover, the IC50 in the test with SK-OV-3 is 24.4 µM; in the test on Detroit 551, more than 100 µM.
For `CCOC(=O)c1cc2c3ccccc3n(Cc3ccc(F)cc3)c2cn1`, the IC50 in the test on HL-60 is more than 100 µM; in test [1] it was more than 100 µM; in test [2] it was more than 100 µM; with A498, 50.4 µM; in the test with COLO 205, more than 100 µM; in test [3] it was more than 100 µM. The IC50 in the test on SK-OV-3 and in the test on Detroit 551 was more than 100 µM in each case.
`CCOC(=O)c1cc2c(cn1)[nH]c1ccccc12`: the IC50 (with HL-60; in test [1]; in test [2]; in the test on A498; with COLO 205; in test [3]) was more than 100 µM each time. In addition, the IC50 in the test on SK-OV-3 and with Detroit 551 was more than 100 µM each time.
With `CCOC(=O)c1cc2c3ccccc3n(Cc3cc(OC)c(OC)c(OC)c3)c2cn1`, the IC50 in the test on HL-60 was 21.9 µM; in test [1] it was more than 100 µM; in test [2], more than 100 µM; in the test with A498, more than 100 µM; in the test on COLO 205, more than 100 µM; in test [3], more than 100 µM. The concentration for half-maximal inhibition (IC50) in the test on SK-OV-3 and in the test with Detroit 551 was more than 100 µM each time.
Take `CCOC(=O)c1cc2c3ccccc3n(Cc3ccc(Cl)cc3)c2cn1`: the IC50 in the test with HL-60 is more than 100 µM; in test [1], more than 100 µM; in test [2] it was more than 100 µM; in the test with A498, more than 100 µM; in the test with COLO 205, more than 100 µM; in test [3], 16.4 µM. Further, the values for the IC50 in the test on SK-OV-3 and in the test on Detroit 551 were 2.9 µM and more than 100 µM, respectively.
Consider `CCOC(=O)c1cc2c3ccccc3n(Cc3ccccn3)c2cn1`, for which the IC50 in the test with HL-60 was more than 100 µM; in test [1] it was more than 100 µM; in test [2] it was more than 100 µM; in the test on A498, 46.3 µM; in the test with COLO 205 it was 38.7 µM; in the test on Detroit 551, more than 100 µM.
As to `O=C(O)c1cc2c3ccccc3n(Cc3ccccc3)c2cn1`, the IC50 is 5 µM in the test on HL-60; 4.4 µM in test [1]; 18.5 µM in test [2]; 9.2 µM in the test on A498; 31 µM in the test on COLO 205.
For the compound `OCc1cc2c3ccccc3nc-2c[nH]1`, the IC50 (in the test on HL-60; in test [1]; in test [2]; with A498; in the test with COLO 205; in test [3]) was more than 100 µM in each case. Besides, the 50% inhibitory concentration (IC50) in the test with SK-OV-3 and in the test on Detroit 551 was more than 100 µM in each case.
On to `O=C(O)C1Cc2c([nH]c3ccccc23)CN1` (centres undefined), for which the IC50 (in test [2]; in the test on A498; in the test on COLO 205) was more than 50 µM in each case.
For the compound `CCOC(=O)c1cc2c3ccccc3n(Cc3cccc(OC)c3)c2cn1`, the IC50 is 21.6 µM in the test with A498, 26.7 µM with COLO 205, more than 100 µM in test [3] and more than 100 µM with SK-OV-3.
On to `CCOC(=O)c1cc2c3ccccc3n(Cc3cccnc3)c2cn1`, for which the IC50 (in the test on HL-60; in test [1]; in test [2]; with A498; with COLO 205; in test [3]) was more than 100 µM each time. Moreover, the IC50 in the test with SK-OV-3 and with Detroit 551 was more than 100 µM in each case.
Turning to `O=C(O)c1cc2c3ccccc3n(Cc3ccc(F)cc3)c2cn1`, the IC50 worked out at 7.6 µM with A498, 33.5 µM in the test on COLO 205, 23.5 µM in test [3] and 27.7 µM in the test on SK-OV-3.
Turning to `CCOC(=O)c1cc2c3ccccc3n(Cc3ccncc3)c2cn1`, the IC50 (in the test on A498; with COLO 205; in test [3]; in the test with SK-OV-3) was more than 100 µM throughout.
With `CCOC(=O)c1cc2c3ccccc3n(Cc3ccccc3OC)c2cn1`, the IC50 in the test on HL-60 was 3.9 µM; in test [1], 8.9 µM; in test [2], more than 100 µM; in the test on A498 it was 41.3 µM; in the test with COLO 205, more than 100 µM; in test [3] it was more than 100 µM. Moreover, the half-maximal inhibitory concentration (IC50) with SK-OV-3 and with Detroit 551 was more than 100 µM throughout.
For `CCOC(=O)c1cc2c3ccccc3n(Cc3ccc(OC)cc3)c2cn1`, the 50% inhibitory concentration (IC50) is 39 µM in the test with HL-60; 50 µM in test [1]; 50 µM in test [2]; 38.5 µM in the test with A498; 36.9 µM in the test on COLO 205; more than 100 µM in test [3]. Also, the IC50 in the test with SK-OV-3 was more than 100 µM; in the test on Detroit 551 it was 50 µM.
`O=C(O)c1cc2c3ccccc3nc-2c[nH]1`: the IC50 was 75 µM with HL-60; 75 µM in test [1]; 70.5 µM in test [2]; more than 100 µM in the test on A498; 49.6 µM with COLO 205; more than 100 µM in test [3]. In addition, the IC50 with SK-OV-3 and in the test on Detroit 551 was more than 100 µM throughout.
In the case of `CCOC(=O)c1cc2c3ccccc3n(Cc3ccccc3)c2cn1`, the IC50 in the test on HL-60 was more than 100 µM; in test [1], more than 100 µM; in test [2], more than 100 µM; in the test on A498 it was 48.2 µM; with COLO 205 it was more than 100 µM; in test [3] it was 26.8 µM. The IC50 was 3 µM with SK-OV-3 and 50 µM with Detroit 551.
As for `O=C(O)c1cc2c3ccccc3n(Cc3ccc(Cl)cc3)c2cn1`, the IC50 with HL-60 amounted to 3.9 µM; in test [1], 1.2 µM; in test [2], 15.1 µM; in the test with A498, 9.9 µM; in the test on COLO 205, 26.5 µM.
